Measured values taken from ChEMBL document CHEMBL1800025 (J Med Chem, 2011).
Active and inactive are the calls of the source. The rule behind the calls is not given here.

Experiments:
Sus scrofa = species: Sus scrofa; test: Inhibition of pig brain CK1 delta/epsilon using RRKHAAIGpSAYSITA as substrate at 10 uM
Method in brief: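 Native CK1δ/ε from porcine brain, assayed in 3-fold diluted buffer C with 25 μM CKS peptide substrate. 15 μM ATP final, 30 C. Activity is percent of uninhibited control after blank subtraction, with DMSO controls. Inhibitor tested over a range of concentrations up to 10 μM.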

[1] = biological target: Dual specificity protein kinase CLK1 (Mus musculus, UniProt P22518); test: Inhibition of mouse recombinant GST-tagged CLK1 using GRSRSRSRSRSR as substrate
Sequence of Dual specificity protein kinase CLK1 (P22518 whole entry, the tested form may be a part): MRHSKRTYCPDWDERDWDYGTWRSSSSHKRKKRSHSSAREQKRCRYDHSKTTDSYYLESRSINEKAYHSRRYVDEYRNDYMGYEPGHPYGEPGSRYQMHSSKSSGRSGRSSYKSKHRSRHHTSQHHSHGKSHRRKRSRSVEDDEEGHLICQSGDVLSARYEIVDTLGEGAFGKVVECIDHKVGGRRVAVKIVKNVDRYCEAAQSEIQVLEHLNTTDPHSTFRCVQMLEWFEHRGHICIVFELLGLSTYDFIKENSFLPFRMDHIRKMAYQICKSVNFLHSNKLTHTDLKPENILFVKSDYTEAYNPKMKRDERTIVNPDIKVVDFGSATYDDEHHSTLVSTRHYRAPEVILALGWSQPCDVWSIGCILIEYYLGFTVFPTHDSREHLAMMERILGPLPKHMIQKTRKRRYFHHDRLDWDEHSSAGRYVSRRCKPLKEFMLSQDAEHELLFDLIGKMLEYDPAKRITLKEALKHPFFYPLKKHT
Method in brief: (§1)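 Mouse GST-fusion CLK1 or CLK3 expressed in E. coli. Assay buffer A (Tris-HCl pH 7.5, MgCl2, EGTA, DTT, heparin) plus 0.15 mg/mL BSA. RS peptide 1 μg/assay, 15 μM ATP final, 30 C. Blank subtracted; activity expressed as percent of activity without inhibitor. DMSO controls. Concentration range up to 10 μM.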

[2] = biological target: T1, Dual specificity tyrosine-phosphorylation-regulated kinase 2 (Homo sapiens) (UniProt Q92630); settings: 10 uM
T1 sequence (whole entry): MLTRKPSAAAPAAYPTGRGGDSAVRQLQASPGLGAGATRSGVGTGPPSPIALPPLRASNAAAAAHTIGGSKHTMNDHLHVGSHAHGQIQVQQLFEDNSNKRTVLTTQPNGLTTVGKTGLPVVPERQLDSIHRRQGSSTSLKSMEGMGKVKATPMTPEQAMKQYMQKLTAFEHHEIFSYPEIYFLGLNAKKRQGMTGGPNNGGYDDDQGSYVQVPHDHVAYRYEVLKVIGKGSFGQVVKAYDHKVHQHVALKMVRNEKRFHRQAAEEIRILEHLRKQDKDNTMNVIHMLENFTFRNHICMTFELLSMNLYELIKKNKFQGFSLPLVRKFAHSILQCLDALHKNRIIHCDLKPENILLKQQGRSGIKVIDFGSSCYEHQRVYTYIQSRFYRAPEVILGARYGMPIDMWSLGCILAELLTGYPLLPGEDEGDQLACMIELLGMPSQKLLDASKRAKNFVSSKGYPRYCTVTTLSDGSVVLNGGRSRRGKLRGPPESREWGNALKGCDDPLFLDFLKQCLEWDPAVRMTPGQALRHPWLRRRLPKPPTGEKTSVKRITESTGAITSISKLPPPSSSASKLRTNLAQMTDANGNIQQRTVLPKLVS

[3] = biological target: Dual specificity protein kinase CLK3 (Homo sapiens) (UniProt P49761); test: Inhibition of CLK3-mediated SRp55 protein phosphorylation in TNFalpha-stimulated human HMEC1 cells after 1 hr by Western blot analysis; assay type: cell-based
Sequence of Dual specificity protein kinase CLK3 (Homo sapiens) (P49761 whole entry, looked up): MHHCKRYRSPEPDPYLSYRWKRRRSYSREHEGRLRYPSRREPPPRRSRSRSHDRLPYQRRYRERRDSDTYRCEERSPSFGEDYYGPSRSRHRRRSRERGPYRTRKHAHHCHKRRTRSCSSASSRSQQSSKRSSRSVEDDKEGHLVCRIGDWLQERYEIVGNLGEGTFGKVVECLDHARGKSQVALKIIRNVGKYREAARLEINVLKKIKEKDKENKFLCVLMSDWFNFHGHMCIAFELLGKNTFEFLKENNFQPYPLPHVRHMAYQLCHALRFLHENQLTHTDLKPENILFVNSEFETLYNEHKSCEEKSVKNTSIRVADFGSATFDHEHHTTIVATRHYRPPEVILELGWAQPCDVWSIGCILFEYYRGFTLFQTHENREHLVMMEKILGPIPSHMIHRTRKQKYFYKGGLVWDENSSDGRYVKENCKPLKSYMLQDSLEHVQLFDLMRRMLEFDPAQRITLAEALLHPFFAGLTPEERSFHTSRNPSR
Method in brief: (§2)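 HMEC-1 cells grown in endothelial medium with 5% FCS at 37 C, 5% CO2. Serum-starved 1 h in basal medium, pretreated 1 h with inhibitor at varying concentrations, then stimulated with 10 ng/mL TNF-alpha. Lysed 2 min after stimulation. Phospho-SRp75 and phospho-SRp55 detected by Western blot with mAb1H4, GAPDH as loading control, quantified by densitometry. At least 3 independent experiments.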

[4] = biological target: Dual specificity protein kinase CLK1 (Homo sapiens) (UniProt P49759); test: Inhibition of CLK1 transfected in human HeLa cells assessed as increase in exon inclusion ratio after 24 hrs by RT-PCR analysis; assay type: cell-based
Sequence of Dual specificity protein kinase CLK1 (Homo sapiens) (P49759 whole entry, looked up, canonical isoform): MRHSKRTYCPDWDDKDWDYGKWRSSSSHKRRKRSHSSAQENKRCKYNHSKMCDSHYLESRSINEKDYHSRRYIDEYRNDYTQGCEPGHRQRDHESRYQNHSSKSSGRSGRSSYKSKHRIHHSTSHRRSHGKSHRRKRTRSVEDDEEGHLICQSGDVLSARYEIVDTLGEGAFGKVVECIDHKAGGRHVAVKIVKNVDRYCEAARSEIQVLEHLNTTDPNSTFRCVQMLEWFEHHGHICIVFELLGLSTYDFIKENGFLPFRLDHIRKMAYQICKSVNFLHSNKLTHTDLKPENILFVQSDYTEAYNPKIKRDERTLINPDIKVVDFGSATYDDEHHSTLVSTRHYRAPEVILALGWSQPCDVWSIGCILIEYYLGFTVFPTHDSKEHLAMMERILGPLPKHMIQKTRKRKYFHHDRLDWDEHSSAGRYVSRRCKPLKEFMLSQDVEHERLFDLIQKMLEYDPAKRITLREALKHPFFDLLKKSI
Method in brief: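 HeLa cells were transfected with […], with kinase-dead CLK1/K190R as comparator. Inhibitors at varying doses were added 3 h post-transfection, with 0.5% DMSO final in all cultures. Cells were harvested 24 h post-transfection, total RNA was extracted, and E1A splicing products were analysed by RT-PCR. Isoform molar ratios were measured by Bioanalyzer to give the exon inclusion ratio. Three independent samples were used.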

[5] = biological target: Dual specificity protein kinase CLK1 (Homo sapiens) (UniProt P49759); test: Inhibition of recombinant CLK1-mediated SR 9G8 protein phosphorylation at 10 uM after 30 mins by SDS-PAGE followed by autoradiography
Method in brief: (§3)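 Recombinant SR protein 9G8 (87 ng) phosphorylated by each kinase, diluted to equal specific activity toward RS peptide. 15 μM [γ-33P]ATP, 30 min at 30 C, with or without 10 μM inhibitor. Reaction stopped in loading buffer; SDS-PAGE and autoradiography.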

[6] = biological target: Dual specificity tyrosine-phosphorylation-regulated kinase 1A (Rattus norvegicus, UniProt Q63470); test: Inhibition of rat recombinant GST-tagged DYRK1A using KKISGRLSPIMTEQ as substrate and [gamma32]-ATP after 30 mins by scintillation counting
Method in brief: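 GST fusion kinases expressed in E. coli and purified on glutathione-agarose; DYRK1A is rat, DYRK2 is human. Assay buffer A (25 mM Tris-HCl pH 7.5, 10 mM MgCl2, 1 mM EGTA, 1 mM DTT, 50 μg/mL heparin) plus 0.15 mg/mL BSA. Product captured on P81 paper, washed in 1% phosphoric acid, scintillation counted. Activity expressed as percent of uninhibited control.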

[7] = biological target: Glycogen synthase kinase-3 (Sus scrofa, UniProt B2LUN4+I6LNT8); test: Inhibition of pig brain GSK-3alpha/beta using YRRAAVPPSPSLSRHSSPHQSpEDEEE as substrate
Method in brief: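 Compounds were tested at various concentrations, the highest being 10 μM, with DMSO dilution controls. Blanks were subtracted and activity was expressed as percent of the uninhibited maximum.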

[8] = biological target: Dual specificity protein kinase CLK3 (Mus musculus, UniProt O35492); test: Inhibition of mouse recombinant GST-tagged CLK3 using GRSRSRSRSRSR as substrate; method in brief: as §1
Sequence of Dual specificity protein kinase CLK3 (O35492 whole entry): as the sequence (P49761 whole entry, looked up) above, with L55I, R64H, Y83C, P86S, G99A, T484S counted along it

[9] = biological target: Dual specificity protein kinase CLK1 (Homo sapiens) (UniProt P49759); test: Inhibition of CLK1-mediated SRp55 protein phosphorylation in TNFalpha-stimulated human HMEC1 cells after 1 hr by Western blot analysis; assay type: cell-based; method in brief: as §2
[10] = biological target: T2, Dual specificity tyrosine-phosphorylation-regulated kinase 3 (Homo sapiens) (UniProt O43781); test: Inhibition of recombinant DYRK3-mediated SR 9G8 protein phosphorylation at 10 uM after 30 mins by SDS-PAGE followed by autoradiography; method in brief: as §3
T2 sequence (whole entry): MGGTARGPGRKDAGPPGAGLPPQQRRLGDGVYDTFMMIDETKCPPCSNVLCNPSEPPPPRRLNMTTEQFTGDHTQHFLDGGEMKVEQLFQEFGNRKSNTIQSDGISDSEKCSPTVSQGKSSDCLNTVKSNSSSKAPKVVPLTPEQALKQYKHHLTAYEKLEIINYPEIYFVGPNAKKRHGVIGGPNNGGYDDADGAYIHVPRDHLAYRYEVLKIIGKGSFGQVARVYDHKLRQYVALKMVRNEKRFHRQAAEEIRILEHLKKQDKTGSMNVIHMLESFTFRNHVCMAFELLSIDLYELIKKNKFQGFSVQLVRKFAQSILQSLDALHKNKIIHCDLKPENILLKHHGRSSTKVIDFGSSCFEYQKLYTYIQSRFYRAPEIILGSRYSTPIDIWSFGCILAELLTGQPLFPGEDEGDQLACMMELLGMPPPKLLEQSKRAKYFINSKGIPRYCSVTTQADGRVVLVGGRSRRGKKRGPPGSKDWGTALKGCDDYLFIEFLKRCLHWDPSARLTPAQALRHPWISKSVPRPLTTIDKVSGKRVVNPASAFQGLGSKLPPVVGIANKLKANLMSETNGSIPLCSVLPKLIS

[11] = biological target: Dual specificity protein kinase CLK1 (Homo sapiens) (UniProt P49759); test: Inhibition of CLK1-mediated SRp75 protein phosphorylation in TNFalpha-stimulated human HMEC1 cells after 1 hr by Western blot analysis; assay type: cell-based; method in brief: as §2
[12] = biological target: Dual specificity protein kinase CLK2 (Homo sapiens) (UniProt P49760); settings: 10 uM
Sequence of Dual specificity protein kinase CLK2 (Homo sapiens) (P49760 whole entry, looked up): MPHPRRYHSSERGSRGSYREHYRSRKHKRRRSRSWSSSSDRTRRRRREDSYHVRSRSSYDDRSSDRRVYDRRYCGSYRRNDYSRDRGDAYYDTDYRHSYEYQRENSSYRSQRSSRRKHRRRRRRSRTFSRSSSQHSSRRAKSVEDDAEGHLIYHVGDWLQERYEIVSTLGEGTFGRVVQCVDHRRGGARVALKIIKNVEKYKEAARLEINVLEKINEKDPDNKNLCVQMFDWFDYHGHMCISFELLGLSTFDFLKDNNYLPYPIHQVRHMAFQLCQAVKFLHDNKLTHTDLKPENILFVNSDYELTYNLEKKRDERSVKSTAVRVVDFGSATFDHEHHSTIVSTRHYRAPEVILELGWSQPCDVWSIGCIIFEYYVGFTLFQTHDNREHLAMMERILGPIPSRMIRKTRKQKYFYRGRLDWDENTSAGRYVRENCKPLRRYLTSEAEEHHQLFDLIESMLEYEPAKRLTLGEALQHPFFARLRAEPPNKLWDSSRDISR

[13] = biological target: Dual specificity protein kinase CLK4 (Homo sapiens) (UniProt Q9HAZ1); settings: 10 uM
Sequence of Dual specificity protein kinase CLK4 (Homo sapiens) (Q9HAZ1 whole entry, looked up): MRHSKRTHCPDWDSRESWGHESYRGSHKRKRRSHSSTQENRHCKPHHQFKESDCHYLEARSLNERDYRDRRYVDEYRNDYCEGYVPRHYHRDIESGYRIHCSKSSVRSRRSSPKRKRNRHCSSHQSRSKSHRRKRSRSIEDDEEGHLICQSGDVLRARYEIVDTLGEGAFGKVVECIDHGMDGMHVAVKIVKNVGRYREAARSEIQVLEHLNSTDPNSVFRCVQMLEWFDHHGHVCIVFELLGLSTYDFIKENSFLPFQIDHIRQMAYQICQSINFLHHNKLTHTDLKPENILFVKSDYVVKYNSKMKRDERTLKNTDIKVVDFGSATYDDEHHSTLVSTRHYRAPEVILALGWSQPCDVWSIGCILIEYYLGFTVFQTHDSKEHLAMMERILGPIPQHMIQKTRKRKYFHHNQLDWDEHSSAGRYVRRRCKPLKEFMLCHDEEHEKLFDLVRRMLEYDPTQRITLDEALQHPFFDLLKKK

[14] = biological target: Dual specificity protein kinase CLK3 (Homo sapiens) (UniProt P49761); test: Inhibition of CLK3-mediated SRp75 protein phosphorylation in TNFalpha-stimulated human HMEC1 cells after 1 hr by Western blot analysis; assay type: cell-based; method in brief: as §2

For `O=C1NC(Nc2ccccc2)=N/C1=C\c1ccc2c(c1)OCO2`, the inhibition (Sus scrofa) was “inactive”, the IC50 [1] was 15 nM and the inhibition [2] was “Active”. For the same molecule, the inhibition [3] was “Active”, the “increase in exon inclusion ratio” value [4] was “Dose-dependent effect” and the inhibition [5] was “Active”. It also gave an IC50 [6] of 40 nM, an IC50 [7] of over 10 µM and an IC50 [8] of over 10 µM. The inhibition [9] was “Active”, the inhibition [10] was “Active” and the inhibition [11] was “Active”. For the same molecule, the inhibition [12] was “Active”, the inhibition [13] was “Active” and the inhibition [14] was “Active”.
